The values below come from ChEMBL document CHEMBL4011643, “Triaryl Benzimidazoles as a New Class of Antibacterial Agents against Resistant Pathogenic Microorganisms” (J Med Chem, 2017).

In data set [1] the test system is Enterococcus faecalis. Briefly: Antibacterial activity against vancomycin-sensitive Enterococcus faecalis NCTC 775 after 20 hrs by broth microdilution method. Type of data set: functional. To be noted: NCTC 775, 20 h. The procedure, abridged:
(§1)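 Broth microdilution in Tryptic Soy Broth, done in triplicate. Growth was read as OD600 after 20 h. MIC is the lowest drug concentration giving OD600 below 0.1.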
A general note: Dilution methods test growth across graded concentrations, often in twofold steps.

The next data set deals with Enterococcus faecium. Description: Antibacterial activity against vancomycin-resistant Enterococcus faecium NCTC 12204 after 20 hrs by broth microdilution method. Type of data set: functional. To be noted: NCTC 12204, 20 h. The procedure, abridged:
(§2)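 Broth microdilution in Tryptic Soy Broth; growth read as OD600 after 20 h. MIC taken as the lowest drug concentration giving OD600 below 0.1. Run in triplicate.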

The subject of data set [2] is Staphylococcus aureus. Briefly: Antibacterial activity against methicillin-sensitive Staphylococcus aureus ATCC 9144 after 20 hrs by broth microdilution method. Type of data set: functional. The conditions noted are these: ATCC 9144, 20 h. Summed up:
as §1

Data set [3] deals with Enterococcus faecalis. Briefly: Antibacterial activity against vancomycin-resistant Enterococcus faecalis NCTC 12201 after 20 hrs by broth microdilution method. Type of data set: functional. To be noted: NCTC 12201, 20 h. The procedure, abridged:
as §2

Data set [4] concerns Staphylococcus aureus. Briefly: Antibacterial activity against methicillin-resistant Staphylococcus aureus EMRSA-15 after 20 hrs by broth microdilution method. Type of data set: functional. The conditions noted are these: EMRSA-15, 20 h. The procedure, abridged: as §2
For data set [5], the system named is Staphylococcus aureus. Description: Antibacterial activity against methicillin-resistant Staphylococcus aureus MRSA252 after 20 hrs by broth microdilution method. It counts as functional. To be noted: MRSA252, 20 h. Summed up: as §2
The nature of data set [6]: Cytotoxicity against human HeLa cells assessed as cell viability at 25 uM after 24 hrs by MTT assay. It counts as cell-based. The conditions noted are these: read-out: Activity. Summed up: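 HeLa cells, 10000 per well, were grown at 37 °C in 5% CO2 and allowed to settle for 24 h. Compound was then added in triplicate for 24 h of continuous exposure. Viability was read by MTT colorimetry, with absorbance at 570 nm.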
(Tetrazolium assays rely on reduction of a dye to a coloured formazan, in cell work by metabolically active cells.)

A short description of data set [7]: Stabilization of FAM/TAMRA-labeled AT-rich DNA duplex (unknown origin) assessed as change in melting temperature at 1 uM by FRET-based assay. The procedure, abridged: (§3)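 FRET melting of a FAM/TAMRA-labelled AT-rich oligonucleotide, 400 nM working solution in 50 mM potassium, 50 mM cacodylate, pH 7.4. DNA was annealed at 85 °C for 6 min, then held at 25 °C for 5 h, and mixed 1:1 with sample. Fluorescence was read every 0.5 °C from 30 to 100 °C, with a 30 s hold per step. ΔTm is measured against the blank, in triplicate.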

Data set [8] can be described thus: Stabilization of FAM/TAMRA-labeled AT-rich DNA duplex (unknown origin) assessed as change in melting temperature at 5 uM by FRET-based assay. The procedure, abridged: as §3
The test system of data set [9] is Pseudomonas aeruginosa. Briefly: Antibacterial activity against Pseudomonas aeruginosa PAO1 after 20 hrs in the presence of PMBN by broth microdilution method. Type of data set: functional. The conditions noted are these: PAO1, 20 h. Summed up: as §1
Data set [10] has as its system Klebsiella pneumoniae. Briefly: Antibacterial activity against Klebsiella pneumoniae NCTC 13368 after 20 hrs in the presence of Pa-beta-N and magnesium ions by broth microdilution method. It counts as functional. To be noted: NCTC 13368, 20 h. The procedure, abridged: as §1
Data set [11] has as its system Klebsiella pneumoniae. Description: Antibacterial activity against Klebsiella pneumoniae M6 after 20 hrs by broth microdilution method. Type of data set: functional. To be noted: M6, 20 h. Summed up:
as §1

Data set [12] relates to Acinetobacter baumannii. Description: Antibacterial activity against Acinetobacter baumannii ATCC 17978 after 20 hrs in the presence of PMBN by broth microdilution method. It counts as functional. To be noted: ATCC 17978, 20 h. Summed up:
as §1

Data set [13] relates to Pseudomonas aeruginosa. Briefly: Antibacterial activity against Pseudomonas aeruginosa NCTC 13437 after 20 hrs in the presence of Pa-beta-N and magnesium ions by broth microdilution method. Type of data set: functional. The conditions noted are these: NCTC 13437, 20 h. The procedure, abridged:
as §1

For data set [14], the system named is Pseudomonas aeruginosa. Briefly: Antibacterial activity against Pseudomonas aeruginosa NCTC 13437 after 20 hrs by broth microdilution method. Type of data set: functional. To be noted: NCTC 13437, 20 h. Summed up: as §1
The test system of data set [15] is Acinetobacter baumannii. Briefly: Antibacterial activity against Acinetobacter baumannii AYE after 20 hrs by broth microdilution method. Type of data set: functional. Summed up: as §1
Data set [16] has as its system Acinetobacter baumannii. Briefly: Antibacterial activity against Acinetobacter baumannii ATCC 17978 after 20 hrs by broth microdilution method. It counts as functional. To be noted: ATCC 17978, 20 h. The procedure, abridged: as §1
The test system of data set [17] is Acinetobacter baumannii. Briefly: Antibacterial activity against Acinetobacter baumannii AYE after 20 hrs in the presence of Pa-beta-N and magnesium ions by broth microdilution method. Type of data set: functional. The procedure, abridged: as §1
Data set [18] concerns Pseudomonas aeruginosa. Description: Antibacterial activity against Pseudomonas aeruginosa PAO1 after 20 hrs in the presence of Pa-beta-N and magnesium ions by broth microdilution method. It counts as functional. To be noted: PAO1, 20 h. Summed up:
as §1

The subject of data set [19] is Klebsiella pneumoniae. Description: Antibacterial activity against Klebsiella pneumoniae NCTC 13368 after 20 hrs by broth microdilution method. Type of data set: functional. To be noted: NCTC 13368, 20 h. The procedure, abridged:
as §1

For data set [20], the system named is Pseudomonas aeruginosa. Description: Antibacterial activity against Pseudomonas aeruginosa PAO1 after 20 hrs by broth microdilution method. Type of data set: functional. The conditions noted are these: PAO1, 20 h. Summed up: as §1
Data set [21] relates to Acinetobacter baumannii. Briefly: Antibacterial activity against Acinetobacter baumannii ATCC 17978 after 20 hrs in the presence of Pa-beta-N and magnesium ions by broth microdilution method. Type of data set: functional. The conditions noted are these: ATCC 17978, 20 h. Summed up:
as §1

The test system of data set [22] is Klebsiella pneumoniae. Description: Antibacterial activity against Klebsiella pneumoniae M6 after 20 hrs in the presence of PMBN by broth microdilution method. To be noted: M6, 20 h. Type of data set: functional. Summed up:
as §1

The subject of data set [23] is Klebsiella pneumoniae. Description: Antibacterial activity against Klebsiella pneumoniae NCTC 13368 after 20 hrs in the presence of PMBN by broth microdilution method. Type of data set: functional. The conditions noted are these: NCTC 13368, 20 h. The procedure, abridged:
as §1

Data set [24] concerns Acinetobacter baumannii. Briefly: Antibacterial activity against Acinetobacter baumannii AYE after 20 hrs in the presence of PMBN by broth microdilution method. It counts as functional. The procedure, abridged:
as §1

Data set [25] has as its system Klebsiella pneumoniae. Briefly: Antibacterial activity against Klebsiella pneumoniae M6 after 20 hrs in the presence of Pa-beta-N and magnesium ions by broth microdilution method. Type of data set: functional. To be noted: M6, 20 h. Summed up: as §1
The test system of data set [26] is Pseudomonas aeruginosa. Briefly: Antibacterial activity against Pseudomonas aeruginosa NCTC 13437 after 20 hrs in the presence of PMBN by broth microdilution method. It counts as functional. To be noted: NCTC 13437, 20 h. The procedure, abridged:
as §1

Converted amounts (≈) assume the structure as drawn.

A word on the MIC: it is the smallest concentration in the dilution series that meets the test's criterion for growth inhibition. `CC1(C)S[C@@H]2[C@H](NC(=O)[C@H](N)c3ccc(O)cc3)C(=O)N2[C@H]1C(=O)O` [AMOXICILLIN]: the MIC was 0.5 mg/L (≈ 1.37 µM) in the data set with Enterococcus faecalis [1]; 16 mg/L (≈ 43.8 µM) in the data set on Enterococcus faecium; 1 mg/L (≈ 2.74 µM) in the data set on Staphylococcus aureus [2]; 0.5 mg/L (≈ 1.37 µM) with Enterococcus faecalis [3]; 128 mg/L (≈ 350 µM) with Staphylococcus aureus [4]; more than 128 mg/L against Staphylococcus aureus [5].
In the case of `CN[C@H](CC(C)C)C(=O)N[C@H]1C(=O)N[C@@H](CC(N)=O)C(=O)N[C@H]2C(=O)N[C@H]3C(=O)N[C@H](C(=O)N[C@H](C(=O)O)c4cc(O)cc(O)c4-c4cc3ccc4O)[C@H](O)c3ccc(c(Cl)c3)Oc3cc2cc(c3O[C@@H]2O[C@H](CO)[C@@H](O)[C@H](O)[C@H]2O[C@H]2C[C@](C)(N)[C@H](O)[C@H](C)O2)Oc2ccc(cc2Cl)[C@H]1O` [VANCOMYCIN], the MIC against Enterococcus faecalis [1] is 1 mg/L (≈ 0.69 µM); in the data set on Enterococcus faecium, more than 128 mg/L; against Enterococcus faecalis [3] it was more than 128 mg/L.
`CCN(CC)CCCNC(=O)c1ccc2c(c1)nc(C)n2-c1ccc(-c2cccc(NC(=O)c3ccc4nc(C)[nH]c4c3)c2)cn1`: the MIC in the data set on Enterococcus faecalis [3] and with Staphylococcus aureus [4] was more than 128 mg/L each time.
As for `Cc1nc2cc(C(=O)NCCCN(C)C)ccc2n1-c1ccc(Br)cn1`, the MIC in the data set on Enterococcus faecalis [3] and in the data set on Staphylococcus aureus [4] was more than 128 mg/L in each case.
As for `Cc1nc2cc(C(=O)NCCCN(C)C)ccc2n1-c1ccc(-c2cccc(N)c2)cn1`, the MIC in the data set with Enterococcus faecalis [3] and with Staphylococcus aureus [4] was more than 128 mg/L in each case.
Take `Cc1nc2ccc(C(=O)Nc3cccc(-c4ccc(-n5c(C)nc6cc(C(=O)NCCCN7CCOCC7)ccc65)nc4)c3)cc2[nH]1`: the MIC with Enterococcus faecalis [3] and in the data set with Staphylococcus aureus [4] was more than 128 mg/L each time.
As to `COC(=O)c1ccc2c(c1)nc(C)n2-c1ccc(-c2cccc(NC(=O)c3ccc4nc(C)[nH]c4c3)c2)cn1`, the MIC against Enterococcus faecalis [3] and in the data set with Staphylococcus aureus [4] was more than 32 mg/L each time.
On to `Cc1nc2cc(C(=O)NCCCN(C)C)ccc2n1-c1ccc(-c2cccc(NC(=O)c3ccc4nc(CCCN(C)C)[nH]c4c3)c2)cn1`, for which the MIC with Enterococcus faecalis [1] was more than 128 mg/L; in the data set on Enterococcus faecium, 64 mg/L (≈ 97.3 µM); with Staphylococcus aureus [2], more than 128 mg/L; with Enterococcus faecalis [3], 32 to 64 mg/L (≈ 48.6 to 97.3 µM); in the data set on Staphylococcus aureus [4], more than 128 mg/L; against Staphylococcus aureus [5] it was more than 128 mg/L. Further, the viability at 24 h, 25 µM in data set [6] is 39%.
Regarding `Cc1nc2cc(C(=O)NCCCN(C)C)ccc2n1-c1ccc(-c2cccc(NC(=O)c3ccccc3)c2)cn1`, the MIC against Enterococcus faecalis [3] and with Staphylococcus aureus [4] was more than 128 mg/L throughout.
As for `Cc1nc2ccc(-c3cccc(-c4ccc(-n5c(C)nc6cc(C(=O)NCCCN(C)C)ccc65)nc4)c3)cc2[nH]1`, the MIC in the data set on Enterococcus faecalis [1] is 64 mg/L (≈ 118 µM); with Enterococcus faecium, 64 mg/L (≈ 118 µM); with Staphylococcus aureus [2], more than 128 mg/L; in the data set on Enterococcus faecalis [3], 64 mg/L (≈ 118 µM); with Staphylococcus aureus [4], more than 128 mg/L; in the data set on Staphylococcus aureus [5] it was more than 128 mg/L. The viability at 24 h, 25 µM in data set [6] stood at 62%.
In the case of `Cn1cc(NC(=O)c2cc(NC(=O)CN=C(N)N)cn2C)cc1C(=O)NCCC(=N)N` [NETROPSIN], the figures for the deltaTm in data set [7] and in data set [8] were 16.5 °C and 22.2 °C, respectively.
Take `Cc1nc2ccc(C(=O)Nc3cccc(-c4ccc(-n5c(C)nc6cc(C(=O)NCCCN7CCCC7)ccc65)nc4)c3)cc2[nH]1`: the MIC with Enterococcus faecalis [3] and against Staphylococcus aureus [4] was more than 128 mg/L each time.
On to `Cc1nc2ccc(C(=O)Nc3cccc(-c4ccc(-n5c(C)nc6cc(C(=O)NCCCN7CCN(C)CC7)ccc65)nc4)c3)cc2[nH]1`, for which the MIC with Enterococcus faecalis [1] was more than 128 mg/L; in the data set on Pseudomonas aeruginosa [9], more than 32 mg/L; in the data set with Klebsiella pneumoniae [10] it was more than 32 mg/L; against Klebsiella pneumoniae [11] it was more than 32 mg/L; in the data set with Acinetobacter baumannii [12], more than 32 mg/L; in the data set with Enterococcus faecium, more than 128 mg/L. Besides, the MIC in the data set on Pseudomonas aeruginosa [13] was more than 32 mg/L; against Pseudomonas aeruginosa [14], more than 32 mg/L; with Acinetobacter baumannii [15], more than 32 mg/L; in the data set with Acinetobacter baumannii [16], more than 32 mg/L; with Acinetobacter baumannii [17] it was more than 32 mg/L; in the data set on Staphylococcus aureus [2], 16 mg/L (≈ 24.9 µM). Moreover, the MIC in the data set on Pseudomonas aeruginosa [18] was more than 32 mg/L; in the data set on Klebsiella pneumoniae [19] it was more than 32 mg/L; with Pseudomonas aeruginosa [20], more than 32 mg/L; in the data set with Acinetobacter baumannii [21], more than 32 mg/L; against Enterococcus faecalis [3], 64 mg/L (≈ 99.7 µM); against Staphylococcus aureus [4], more than 128 mg/L. The MIC in the data set on Klebsiella pneumoniae [22], with Klebsiella pneumoniae [23], in the data set on Staphylococcus aureus [5], with Acinetobacter baumannii [24], in the data set on Klebsiella pneumoniae [25] and with Pseudomonas aeruginosa [26] was more than 32 mg/L in each case. In addition, the viability at 24 h, 25 µM in data set [6] is more than 98%.
On to `COC(=O)c1ccc2c(c1)nc(C)n2-c1ccc(-c2cccc(NC(=O)c3ccc4nc(CCCN(C)C)[nH]c4c3)c2)cn1`, for which the MIC against Enterococcus faecalis [3] and against Staphylococcus aureus [4] was more than 128 mg/L in each case.
